Experiments:
[1] = Displacement of [125I]o-CRF from recombinant human CRF receptors expressed in Chinese Hamster Ovary (CHO) cell membranes
[2] = Brain/Plasma ratio level at 1 hr after a intravenous dose 0.5 mg/kg in rats; format: ADME, organism-based; design: dose 0.5 mg/kg, route intravenous; conditions: rat, read-out: Penetration
Method in brief: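 Hans–Wistar rats were given a single 0.5 mg/kg intravenous dose. Brain and plasma levels were measured at 1 h post-dose, and the brain/plasma ratio was taken from these levels.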

[3] = Oral bioavailability in rat at 1 hr (dose 0.5 mg/kg i.v.); format: ADME, organism-based; conditions: in vivo, 1 mg/kg
Method in brief: (§1)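 The pharmacokinetic study used Hans–Wistar rats. Each compound was given by the oral route at 1 mg/kg and by the intravenous route at 0.5 mg/kg. Plasma clearance and oral bioavailability were derived from these two administrations.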

[4] = Plasma clearance at 1 hr after a intravenous dose 0.5 mg/kg in rats; format: ADME, organism-based; design: dose 0.5 mg/kg, route intravenous; conditions: rat; method in brief: as §1

Structure (SMILES) | Log IC50 [1] | Kp at 1 h [2] | bioavailability [3] [%] | clearance [4] [mL/min/kg]
COCC(COC)N1CC2CCN(c3ccc(Cl)cc3Cl)c3nc(C)nc1c32 (stereo unspecified) | -5.9 |  |  | 
CCC(CC)n1cc2c3c(nc(C)nc31)N(c1ccc(C#N)cc1C)CC2 | -7.57 |  |  | 
CCCC(CCC)N1CC2CCN(c3ccc(Cl)cc3Cl)c3nc(C)nc1c32 (stereo in doubt; 2ae) | -7.96 |  |  | 
COCC(COC)Nc1nc(C)nc2c(-c3ccc(Cl)cc3Cl)c(C)nn12 | -7.42 |  |  | 
CCC(CC)n1cc2c3c(nc(C)nc31)N(c1ccc(C(F)(F)F)cc1C(F)(F)F)CC2 | -7.58 |  |  | 
CCCC(CCC)N1CC2CCN(c3ccc(Cl)cc3Cl)c3nc(C)nc1c32 (stereo in doubt; 2af) | -7.89 |  |  | 
CCC(CC)N1CC2CCN(c3ccc(Cl)cc3Cl)c3nc(C)nc1c32 (stereo unspecified) | -7.16 |  |  | 
CCCCN(CC)c1nc(C)nc2c1c(C)cn2-c1c(C)cc(C)cc1C [CP-154526] | -7.76 |  |  | 
CCC(CC)N1CCC2CN(c3ccc(Cl)cc3Cl)c3nc(C)nc1c32 (stereo unspecified) | -6.74 |  |  | 
Cc1nc2c3c(n1)N(c1ccc(Cl)cc1Cl)CC3CCN2CC1CC1 (stereo unspecified) | -5.35 |  |  | 
CCCC(CCC)N1CCC2CN(c3ccc(Cl)cc3Cl)c3nc(C)nc1c32 (stereo unspecified) | -7.52 | 1.8 | 31 | 31
CCC(CC)n1cc2c3c(nc(C)nc31)N(c1ccc(C#N)cc1Cl)CC2 | -7.21 |  |  | 
CCCC(CCC)n1cc2c3c(nc(C)nc31)N(c1ccc(C#N)cc1C)CC2 | -7.35 |  |  | 

Continued, values first:

Log IC50 [1] | Kp at 1 h [2] | bioavailability [3] [%] | clearance [4] [mL/min/kg] | Structure (SMILES)
-7.44 | 1.1 | 36 | 15 | CCCC(CCC)N1CC2CCN(c3ccc(C(F)(F)F)cc3C(F)(F)F)c3nc(C)nc1c32 (stereo in doubt; 2ad)
-7.85 | 1.3 | 33 | 10 | CCCC(CCC)n1cc2c3c(nc(C)nc31)N(c1ccc(C(F)(F)F)cc1C(F)(F)F)CC2
-7.55 |  |  |  | CCCC(CCC)N1CC2CCN(c3ccc(C(F)(F)F)cc3C(F)(F)F)c3nc(C)nc1c32 (stereo in doubt; 2ag)
-7.65 | 2 | 14 | 32 | CCCC(CCC)N1CC2CCN(c3ccc(Cl)cc3Cl)c3nc(C)nc1c32 (stereo in doubt; 2ac)
-7.39 |  |  |  | CCCC(CCC)N1CCC2CN(c3ccc(C(F)(F)F)cc3C(F)(F)F)c3nc(C)nc1c32 (stereo unspecified)
-7.84 |  |  |  | CCCC(CCC)N1CC2CCN(c3ccc(C(F)(F)F)cc3C(F)(F)F)c3nc(C)nc1c32 (stereo in doubt; 2ah)
